Calls of active or inactive are those of the source. The rule behind the calls is not given here.
Experiments:
RAW264.7 [1] = experiment: Antiinflammatory activity in mouse RAW264.7 cells assessed as inhibition of LPS-induced nitric oxide production; format: functional, cell-based
Procedure, shortened: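 RAW 264.7 cells stimulated with 20 ng/mL LPS plus a range of compound concentrations; nitric oxide output measured. Data normalized so LPS + solvent = 100% and untreated cells = 0% activation; IC50 fitted from dose–response, points averaged over nine replicates (SD).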

RAW264.7 [2] = experiment: Cytotoxicity against mouse RAW264.7 cells assessed as cell viability by WST1 assay; format: cell-based; details: read-out: LC50 (the source's name) (converted)
Procedure, shortened: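 RAW 264.7 mouse macrophages were stimulated with 20 ng/mL LPS and given a range of compound concentrations, alongside the nitric oxide inhibition assay. Cell viability was measured at each tested concentration. LC50 was taken as the concentration giving 50% cell viability.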

RAW264.7 [3] = experiment: Inhibition of IFNgamma-induced iNOS mRNA expression in mouse RAW264.7 cells at 1 to 50 uM after 16 hrs by RT-PCR analysis; format: functional
[4] = molecular target: T1, Nuclear factor NF-kappa-B complex (Homo sapiens) (UniProt Q00653+P19838+Q04206); experiment: Inhibition of LPS-induced NFkappaB activation in human HEK293T cells at 0.5 to 1 uM after 18 to 24 hrs by secreted embryonic alkaline phosphatase reporter gene assay; format: cell-based; details: HEK-293T
Procedure, shortened: (§1)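 NF-κB activation monitored by secreted embryonic alkaline phosphatase reporter in HEK 293T cells stimulated via TLR4 or TLR3; compound tested at concentrations […].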

RAW264.7 [5] = experiment: Antiinflammatory activity in mouse RAW264.7 cells assessed as inhibition of pam2CSK4-induced nitric oxide production; format: functional, cell-based
Procedure, shortened: (§2)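 RAW 264.7 cells stimulated with Pam2CSK4 (TLR2/6 ligand) or Poly I:C (TLR3 ligand) with varying compound concentrations; NO production read out. Normalized to agonist + solvent (100%) versus untreated (0%); IC50 from dose–response curves, nine replicates averaged, SD shown.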

RAW264.7 [6] = experiment: Cytotoxicity against mouse RAW264.7 cells assessed as cell viability up to 100 uM by WST1 assay; format: cell-based
Procedure, shortened: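 Cell viability assay run on the compound-treated RAW 264.7 cultures at each tested concentration; LC50 taken as concentration giving 50% viability.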

RAW264.7 [7] = experiment: Antiinflammatory activity in mouse RAW264.7 cells assessed as inhibition of poly I:C-induced nitric oxide production; format: functional, cell-based; procedure, shortened: as §2
RAW264.7 [8] = experiment: Inhibition of LPS-induced iNOS mRNA expression in mouse RAW264.7 cells after 20 hrs by RT-PCR analysis; format: functional, cell-based
Procedure, shortened: (§3)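 RAW 264.7 cells incubated 20 h with 20 ng/mL LPS and varying compound concentrations; iNOS mRNA quantified by real-time PCR, ligand-induced cells set to fold change 1. Three biological replicates, each in technical duplicate; SD reported.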

RAW264.7 [9] = experiment: Inhibition of LPS-induced iNOS protein expression in mouse RAW264.7 cells after 20 hrs by Western blot analysis; format: functional, cell-based
Procedure, shortened: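 RAW 264.7 cells treated with LPS and varying compound concentrations; iNOS protein detected by Western blot using a pan-NOS antibody.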

[10] = molecular target: T1, Nuclear factor NF-kappa-B complex (Homo sapiens); experiment: Inhibition of poly I:C-induced NFkappaB activation in human HEK293T cells at 0.5 to 1 uM after 18 to 24 hrs by secreted embryonic alkaline phosphatase reporter gene assay; format: cell-based; details: HEK-293T; procedure, shortened: as §1
[11] = molecular target: T1, Nuclear factor NF-kappa-B complex (Homo sapiens); experiment: Inhibition of TNFalpha-induced NFkappaB activation in human HEK293T cells at 0.5 to 1 uM after 18 to 24 hrs by secreted embryonic alkaline phosphatase reporter gene assay; format: cell-based; details: HEK-293T
RAW264.7 [12] = experiment: Inhibition of TNFalpha production in mouse RAW264.7 cells at 0.5 to 1 uM by ELISA; format: functional, cell-based
Procedure, shortened: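 TNF-α cytokine levels from compound-treated RAW 264.7 cells measured by commercial ELISA.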

[13] = Inhibition of JAK/STAT signaling pathway in LPS-induced mouse RAW264.7 cells assessed as inhibition of IFNgamma-induced nitric oxide production; format: cell-based
Procedure, shortened: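 JAK/STAT1 signalling activated in RAW 264.7 cells with 5 ng/mL IFN-γ alongside varying compound concentrations; NO production measured. Values normalized with ligand + solvent as 100% and untreated cells as 0%; IC50 derived from dose–response.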

[14] = Inhibition of JAK/STAT signaling pathway in LPS-induced mouse RAW264.7 cells assessed as change in NOS2 mRNA expression by RT-PCR analysis relative to control; format: cell-based
[15] = Inhibition of JAK/STAT signaling pathway in LPS-induced mouse RAW264.7 cells assessed as change in Cebpb mRNA expression by RT-PCR analysis relative to control; format: cell-based
[16] = Inhibition of JAK/STAT signaling pathway in LPS-induced mouse RAW264.7 cells assessed as change in Gtp1 mRNA expression by RT-PCR analysis relative to control; format: cell-based
RAW264.7 [17] = experiment: Inhibition of LPS-induced iNOS mRNA expression in mouse RAW264.7 cells at 10 to 100 uM after 20 hrs by RT-PCR analysis; format: functional; procedure, shortened: as §3
[18] = system: RAW 264.7 cells (Mus musculus); experiment: Antiinflammatory activity in mouse RAW264.7 cells assessed as inhibition of LPS-induced nitric oxide production

T1 sequence (P19838 whole entry, looked up): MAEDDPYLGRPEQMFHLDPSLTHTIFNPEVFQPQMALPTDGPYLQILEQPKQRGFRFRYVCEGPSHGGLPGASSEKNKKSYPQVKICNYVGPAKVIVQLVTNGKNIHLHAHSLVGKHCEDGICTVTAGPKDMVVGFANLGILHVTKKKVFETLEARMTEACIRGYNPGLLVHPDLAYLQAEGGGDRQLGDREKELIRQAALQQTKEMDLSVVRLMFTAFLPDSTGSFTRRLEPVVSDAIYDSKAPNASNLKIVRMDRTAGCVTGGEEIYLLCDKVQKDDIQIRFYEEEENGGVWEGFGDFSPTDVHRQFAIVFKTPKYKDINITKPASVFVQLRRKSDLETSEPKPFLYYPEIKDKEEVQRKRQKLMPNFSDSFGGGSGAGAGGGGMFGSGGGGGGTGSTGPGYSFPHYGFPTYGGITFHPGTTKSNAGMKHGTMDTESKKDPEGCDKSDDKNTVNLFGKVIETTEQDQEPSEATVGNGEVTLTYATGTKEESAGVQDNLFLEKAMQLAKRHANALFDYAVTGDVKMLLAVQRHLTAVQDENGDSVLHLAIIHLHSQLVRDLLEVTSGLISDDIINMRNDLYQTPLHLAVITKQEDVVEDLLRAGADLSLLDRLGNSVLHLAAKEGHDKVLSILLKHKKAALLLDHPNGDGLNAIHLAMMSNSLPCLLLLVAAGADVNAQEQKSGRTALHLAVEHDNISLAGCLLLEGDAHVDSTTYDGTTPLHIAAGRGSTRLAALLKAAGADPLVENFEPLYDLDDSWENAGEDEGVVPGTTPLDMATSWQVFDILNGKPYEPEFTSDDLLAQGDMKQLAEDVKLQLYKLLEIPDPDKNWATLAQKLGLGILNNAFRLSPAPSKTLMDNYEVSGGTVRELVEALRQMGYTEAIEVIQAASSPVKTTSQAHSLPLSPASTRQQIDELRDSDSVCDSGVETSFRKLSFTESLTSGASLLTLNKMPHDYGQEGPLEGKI
T1 sequence (Q00653 whole entry, looked up): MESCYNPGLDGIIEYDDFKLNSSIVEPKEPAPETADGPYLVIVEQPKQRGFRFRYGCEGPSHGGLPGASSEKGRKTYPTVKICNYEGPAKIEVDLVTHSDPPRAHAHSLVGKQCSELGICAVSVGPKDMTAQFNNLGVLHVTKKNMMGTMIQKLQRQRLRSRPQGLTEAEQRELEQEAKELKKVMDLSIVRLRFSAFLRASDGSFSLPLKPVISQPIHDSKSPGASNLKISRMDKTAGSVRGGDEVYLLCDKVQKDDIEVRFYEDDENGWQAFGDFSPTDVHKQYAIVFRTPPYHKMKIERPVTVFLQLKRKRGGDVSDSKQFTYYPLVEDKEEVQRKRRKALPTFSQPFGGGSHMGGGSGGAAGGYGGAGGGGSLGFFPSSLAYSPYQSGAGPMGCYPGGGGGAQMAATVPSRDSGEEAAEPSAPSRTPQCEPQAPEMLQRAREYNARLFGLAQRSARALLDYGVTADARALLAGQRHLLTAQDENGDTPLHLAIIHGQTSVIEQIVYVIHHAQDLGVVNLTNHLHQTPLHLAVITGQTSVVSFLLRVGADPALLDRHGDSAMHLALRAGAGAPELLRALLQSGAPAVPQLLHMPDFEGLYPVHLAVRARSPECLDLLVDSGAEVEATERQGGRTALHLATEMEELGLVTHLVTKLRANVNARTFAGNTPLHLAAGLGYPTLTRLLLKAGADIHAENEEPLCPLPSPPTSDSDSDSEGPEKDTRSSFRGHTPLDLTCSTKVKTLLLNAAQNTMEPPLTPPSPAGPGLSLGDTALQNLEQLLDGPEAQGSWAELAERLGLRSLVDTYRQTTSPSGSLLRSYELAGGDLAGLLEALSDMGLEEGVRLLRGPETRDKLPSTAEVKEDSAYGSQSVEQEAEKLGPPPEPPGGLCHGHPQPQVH
T1 sequence (Q04206 whole entry, looked up): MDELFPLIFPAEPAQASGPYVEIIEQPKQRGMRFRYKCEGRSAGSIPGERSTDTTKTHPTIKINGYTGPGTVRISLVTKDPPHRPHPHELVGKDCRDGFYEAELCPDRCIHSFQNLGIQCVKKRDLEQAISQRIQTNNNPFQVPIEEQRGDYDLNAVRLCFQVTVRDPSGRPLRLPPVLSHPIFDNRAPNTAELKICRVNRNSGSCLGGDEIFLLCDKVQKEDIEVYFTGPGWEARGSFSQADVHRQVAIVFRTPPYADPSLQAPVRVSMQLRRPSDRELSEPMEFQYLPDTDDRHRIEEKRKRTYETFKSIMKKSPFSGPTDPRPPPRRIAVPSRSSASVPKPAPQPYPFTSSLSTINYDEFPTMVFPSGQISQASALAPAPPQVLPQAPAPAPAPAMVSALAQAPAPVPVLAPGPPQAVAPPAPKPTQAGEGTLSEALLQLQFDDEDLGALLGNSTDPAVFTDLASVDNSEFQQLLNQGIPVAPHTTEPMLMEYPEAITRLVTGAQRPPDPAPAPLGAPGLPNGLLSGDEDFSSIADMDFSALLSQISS

| Compound | IC50 (RAW264.7 [1]) [µM] | CC50 (RAW264.7 [2]) [µM] | further results |
| --- | --- | --- | --- |
| O=C(NCc1ccco1)c1ccc(Cn2c(=O)c3ccccc3[s+]2[O-])cc1 (centres undefined) | 23.3 | > 100 |  |
| CC(=O)N(Cc1ccco1)C(=O)c1ccc(CN2C(=O)c3ccccc3S2(=O)=O)cc1 | 42.6 | > 100 |  |
| O=C(c1ccc(CN2C(=O)c3ccccc3S2(=O)=O)cc1)N1CCCCC1 | 50.6 | 69.2 |  |
| CC(C)(C)OC(=O)N(CCc1ccco1)C(=O)c1ccc(CN2C(=O)c3ccccc3S2(=O)=O)cc1 | 48.6 | > 100 |  |
| O=C(NCc1ccco1)c1ccc(CN2C(=O)c3ccccc3S2(=O)=O)cc1 | 24.3 | > 100 |  |
| O=C(c1ccc(Cn2sc3ccccc3c2=O)cc1)N1CCCCC1 | 5.38 | 70.3 |  |
| O=C(NCc1ccco1)c1ccc(CN2C(=O)c3ccccc3C2=O)cc1 | 56 | > 100 |  |
| CC1=C(c2ccc3ccccc3c2)S(=O)(=O)N(Cc2ccc(C(=O)N3CCCCC3)cc2)C1=O | 9.61 | 47.9 |  |
| NC(=O)c1ccc(CN2C(=O)c3ccccc3S2(=O)=O)cc1 | 50.6 | > 100 | inhibition (INH) (RAW264.7 [3]): 50% |
| CN(C(=O)OC(C)(C)C)C(=O)c1ccc(CN2C(=O)c3ccccc3S2(=O)=O)cc1 | 42 | > 100 |  |
| CC1=C(c2cc[n+]([O-])cc2)S(=O)(=O)N(Cc2ccc(C(=O)N3CCCCC3)cc2)C1=O | 79.4 | > 100 |  |
| O=C(c1ccc(CN2C(=O)c3ccccc3C2=O)cc1)N1CCCCC1 | > 100 | > 100 |  |
| CNC(=O)c1ccc(CN2C(=O)c3ccccc3S2(=O)=O)cc1 | 37.7 | > 100 |  |
| O=C(NCc1ccco1)c1ccc(CN2Cc3ccccc3S2(=O)=O)cc1 | 68.4 | > 100 |  |
| CC(C)(C)OC(=O)N(Cc1ccco1)C(=O)c1ccc(Cn2oc3ccccc3c2=O)cc1 | 6.69 | > 100 |  |
| CC(C)(C)OC(=O)N(C(=O)OC(C)(C)C)C(=O)c1ccc(CN2C(=O)c3ccccc3S2(=O)=O)cc1 | 33.4 | > 100 |  |
| O=C(c1ccc(Cn2c(=O)c3ccccc3[s+]2[O-])cc1)N1CCCCC1 (centres undefined) | 49 | > 100 |  |
| O=C(c1ccc(CN2Cc3ccccc3S2(=O)=O)cc1)N1CCCCC1 | 44.3 | > 100 |  |

| Compound | IC50 (RAW264.7 [1]) [µM] | CC50 (RAW264.7 [2]) [µM] | further results |
| --- | --- | --- | --- |
| CC(C)(C)OC(=O)N(Cc1ccco1)C(=O)c1ccc(CN2Cc3ccccc3S2(=O)=O)cc1 | 10.6 | > 100 |  |
| CC(C)(C)OC(=O)N(Cc1ccco1)C(=O)c1ccc(CN2C(=O)c3ccccc3S2(=O)=O)cc1 | 2.61 | > 100 | inhibition [4]: inactive; inhibition (RAW264.7 [1]): Dose-dependent effect; IC50 (RAW264.7 [5]): 1.69 µM; inhibition (RAW264.7 [5]): Dose-dependent effect; Activity (RAW264.7 [6]): Non-toxic; IC50 (RAW264.7 [7]): 10.9 µM; inhibition (RAW264.7 [7]): Dose-dependent effect; inhibition (RAW264.7 [8]): Dose-dependent effect; inhibition (RAW264.7 [9]): Dose-dependent effect; inhibition (INH) (RAW264.7 [3]): >70%; inhibition [10]: inactive; inhibition [11]: inactive; inhibition (RAW264.7 [12]): inactive; IC50 [13]: 7.88 µM; inhibition [13]: Dose-dependent effect; Activity [14]: Active; Activity [15]: Active; Activity [16]: Active; inhibition (INH) (RAW264.7 [17]): <=67%; IC50 [18]: 9.61 µM |
| O=C(NCCc1ccco1)c1ccc(CN2C(=O)c3ccccc3S2(=O)=O)cc1 | 76.6 | > 100 |  |
| CC(C)(C)OC(=O)N(Cc1ccco1)C(=O)c1ccc(Cn2c(=O)c3ccccc3[s+]2[O-])cc1 (centres undefined) | 68 | 87.3 |  |
| O=C(NCc1ccco1)c1ccc(CN2Cc3ccccc3C2=O)cc1 | 49.7 | > 100 |  |
| O=C(O)c1ccc(CN2C(=O)c3ccccc3S2(=O)=O)cc1 | 74.7 | > 100 |  |
| O=C(NCc1ccco1)c1ccc(Cn2sc3ccccc3c2=O)cc1 | 19.8 | > 100 |  |
| CC(C)(C)OC(=O)N(Cc1ccco1)C(=O)c1ccc(CN2Cc3ccccc3C2=O)cc1 | 51.8 | 95.2 |  |
| CC(C)(C)OC(=O)N(Cc1ccco1)C(=O)c1ccc(CN2C(=O)c3ccccc3C2=O)cc1 | 3.45 | > 100 |  |
| COC(=O)N(Cc1ccco1)C(=O)c1ccc(CN2C(=O)c3ccccc3S2(=O)=O)cc1 | 76 | > 100 |  |
| O=C(c1ccc(CN2Cc3ccccc3C2=O)cc1)N1CCCCC1 | 21.9 | > 100 |  |
| O=C(c1ccc(Cn2oc3ccccc3c2=O)cc1)N1CCCCC1 | 16.8 | 66.2 |  |
| CC(C)(C)OC(=O)N(Cc1ccco1)C(=O)c1ccc(Cn2sc3ccccc3c2=O)cc1 | 68 | > 100 | inhibition (INH) (RAW264.7 [3]): 50% |
| CC(C)(C)OC(=O)c1ccc(CN2C(=O)c3ccccc3S2(=O)=O)cc1 | 10.6 | > 100 |  |
| O=C(NCc1ccco1)c1ccc(Cn2oc3ccccc3c2=O)cc1 | 49.3 | > 100 |  |
| CC(C)(C)OC(=O)NC(=O)c1ccc(CN2C(=O)c3ccccc3S2(=O)=O)cc1 | 64.7 | > 100 |  |
| CC1=C(c2ccc(C)c(C)c2)S(=O)(=O)N(Cc2ccc(C(=O)N3CCCCC3)cc2)C1=O | 16.5 | > 100 |  |
| CN(Cc1ccco1)C(=O)c1ccc(CN2C(=O)c3ccccc3S2(=O)=O)cc1 | 79.6 | > 100 |  |
